Molecules are shown by their SMILES.

These results are taken from ChEMBL document CHEMBL3853290, “Sesquiterpenoids Isolated from Two Species of the Asteriscus Alliance” (J Nat Prod, 2016).

What all share (assay type): functional, cell-based
A short description of test [1]: Cytotoxicity against human HL60 cells assessed as cell growth inhibition after 72 hrs by MTT assay. The note with it: HL-60, 72 h. Put shortly: (§1)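 Cells from DSMZ, grown in RPMI 1640 with 2 mM L-glutamine and 10% heat-inactivated FBS. 1 × 10^4 exponentially growing cells per well exposed to a range of compound concentrations. MTT (0.5 mg/mL) added, 4 h at 37 °C, then 10% SDS in 0.05 M HCl overnight at room temperature in the dark. Absorbance read at 570 nm. IC50 from nonlinear regression, means ± SE of ≥3 independent experiments in triplicate. Etoposide as positive control.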

The nature of test [2]: (§2) Cytotoxicity against human MOLT3 cells assessed as cell growth inhibition after 72 hrs by MTT assay. The note with it: MOLT-3, 72 h. The method, boiled down: as §1
The test system of test [3] is MOLT-3. The test is described as §2. Put shortly:
as §1

With `CC1(C)C[C@@H]2C(=O)[C@](C)(O)/C=C\C[C@@H]3C(=O)O[C@H]1[C@@H]32`, the IC50 in test [1] and in test [2] was more than 10 µM each time.

Regarding `COc1cc([C@@H]2c3cc4c(cc3[C@@H](O[C@@H]3O[C@@H]5CO[C@@H](C)O[C@H]5[C@H](O)[C@H]3O)[C@H]3COC(=O)[C@H]23)OCO4)cc(OC)c1O` [ETOPOSIDE], the values for the IC50 in test [1] and in test [2] were 0.5 µM and 0.7 µM, respectively.

With `C/C1=C/CC[C@]23O[C@H]2[C@H](OC3=O)C(C)(C)/C=C/C1=O`, the IC50 in test [1] and in test [2] was more than 10 µM in each case.

With `C[C@@H]1C(=O)/C=C\C(C)(C)[C@@H]2C=C(CC[C@@H]1O)C(=O)O2`, the IC50 in test [1] and in test [2] was more than 10 µM throughout.

Regarding `CCO[C@H]1CCC2=C[C@H](OC2=O)C(C)(C)/C=C\C(=O)[C@H]1C`, the IC50 in test [1] and in test [2] was more than 10 µM throughout.

Turning to `CC1(C)/C=C\C(=O)[C@@]2(C)O[C@H]2CCC2=C[C@@H]1OC2=O`, the IC50 amounted to 5.4 µM in test [1] and 4.1 µM in test [2]. The “growth inhibition (GI)” value in test [3] is “Dose-dependent effect”.
